One compound from ChEMBL document CHEMBL2177098, “Synthesis and evaluation of novel ¹⁸F labeled 2-pyridinylbenzoxazole and 2-pyridinylbenzothiazole derivatives as ligands for positron emission tomography (PET) imaging of β-amyloid plaques” (J Med Chem, 2012) can be followed below.

Data set [1] has as its system Brain. The data set is described as follows: Drug uptake in wild type C57BL6 mouse brain at 370 KBq/100 ul after 1 hr by autoradiographic analysis. It is filed as ADME, tissue-based. To be noted: in vitro. In short, it runs like this: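 Paraffin brain sections from 12-month-old male control C57BL6 mice were deparaffinized through xylene and graded ethanol, then held in PBS (0.2 M, pH 7.4) for 30 min. They were incubated with the ¹⁸F tracer (370 KBq per 100 μL) for 1 h at room temperature. Sections were washed in 40% EtOH, rinsed with water for 1 min, dried, and exposed to a phosphor plate for 2 h. The same sections were then stained with thioflavin S.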

For data set [2], the system named is Brain. The data set is described as follows: Drug uptake in ICR mouse brain at 370 kBq/100 ul, iv at 10 mins by gamma-counting analysis. It is filed as ADME, organism-based. The conditions noted are these: in vivo. In outline: (§1)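 Male ICR mice (5 weeks, about 20 g) got 18F tracer in saline (370 KBq per 100 μL) via tail vein; n = 5 per time point, killed at 2, 10, 30, 60 min. Organs weighed and γ-counted; percent dose per gram wet tissue from comparison with diluted injectate aliquots.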

In data set [3] the test system is Blood. Briefly: Drug uptake in ICR mouse blood at 370 kBq/100 ul, iv at 10 mins by gamma-counting analysis. The data set is classed as ADME, organism-based. The conditions noted are these: in vivo. In outline: as §1
The subject of data set [4] is Stomach. The data set is described as follows: Drug uptake in ICR mouse stomach assessed per organ at 370 kBq/100 ul, iv at 10 mins by gamma-counting analysis. It is filed as ADME, organism-based. The conditions noted are these: in vivo. In outline:
(§2)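 Male ICR mice (5 weeks, about 20 g) got 18F tracer in saline (370 KBq per 100 μL) via tail vein; n = 5 per time point, killed at 2, 10, 30, 60 min. Organs removed and γ-counted against diluted injectate; expressed as % injected dose per organ.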

The test system of data set [5] is Bone. Briefly: Drug uptake in ICR mouse bone at 370 kBq/100 ul, iv at 10 mins by gamma-counting analysis. The data set is classed as ADME, organism-based, Bone element. The conditions noted are these: in vivo. In short, it runs like this:
as §1

The subject of data set [6] is Lung. The data set is described as follows: Drug uptake in ICR mouse lung at 370 kBq/100 ul, iv at 30 mins by gamma-counting analysis. It is filed as ADME, organism-based. To be noted: in vivo, 0.5 h. In short, it runs like this:
as §1

Data set [7] concerns Kidney. Briefly: Drug uptake in ICR mouse kidney at 370 kBq/100 ul, iv at 10 mins by gamma-counting analysis. To be noted: in vivo. The data set is classed as ADME, organism-based. In outline:
as §1

Data set [8] has as its system Blood. Briefly: Drug uptake in ICR mouse blood at 370 kBq/100 ul, iv at 2 mins by gamma-counting analysis. It is filed as ADME, organism-based. The conditions noted are these: in vivo. In short, it runs like this:
as §1

In data set [9] the test system is Liver. Briefly: Drug uptake in ICR mouse liver at 370 kBq/100 ul, iv at 30 mins by gamma-counting analysis. The data set is classed as ADME, organism-based. The conditions noted are these: in vivo, 0.5 h. In outline:
as §1

Data set [10] deals with Spleen. Briefly: Drug uptake in ICR mouse spleen at 370 kBq/100 ul, iv at 60 mins by gamma-counting analysis. The data set is classed as ADME, organism-based. To be noted: in vivo, 1 h. In short, it runs like this:
as §1

Data set [11] has as its system Kidney. The data set is described as follows: Drug uptake in ICR mouse kidney at 370 kBq/100 ul, iv at 30 mins by gamma-counting analysis. The data set is classed as ADME, organism-based. The conditions noted are these: in vivo, 0.5 h. In short, it runs like this: as §1
The test system of data set [12] is Brain. The data set is described as follows: Drug uptake in ICR mouse brain at 370 kBq/100 ul, iv at 30 mins by gamma-counting analysis. It is filed as ADME, organism-based. To be noted: in vivo, 0.5 h. In outline:
as §1

In data set [13] the test system is Brain. Briefly: Drug uptake in ICR mouse brain at 370 kBq/100 ul, iv at 2 mins by gamma-counting analysis. The conditions noted are these: in vivo. The data set is classed as ADME, organism-based. In short, it runs like this: as §1
Data set [14] concerns Kidney. The data set is described as follows: Drug uptake in ICR mouse kidney at 370 kBq/100 ul, iv at 60 mins by gamma-counting analysis. The data set is classed as ADME, organism-based. The conditions noted are these: in vivo, 1 h. In short, it runs like this:
as §1

In data set [15] the test system is Stomach. The data set is described as follows: Drug uptake in ICR mouse stomach assessed per organ at 370 kBq/100 ul, iv at 2 mins by gamma-counting analysis. It is filed as ADME, organism-based. The conditions noted are these: in vivo. In outline:
as §2

Data set [16] concerns Liver. Briefly: Drug uptake in ICR mouse liver at 370 kBq/100 ul, iv at 60 mins by gamma-counting analysis. The data set is classed as ADME, organism-based. The conditions noted are these: in vivo, 1 h. In outline:
as §1

In data set [17] the test system is Intestine. Briefly: Drug uptake in ICR mouse intestine assessed per organ at 370 kBq/100 ul, iv at 2 mins by gamma-counting analysis. The data set is classed as ADME, organism-based. The conditions noted are these: in vivo. In short, it runs like this: as §2
For data set [18], the system named is Bone. The data set is described as follows: Drug uptake in ICR mouse bone at 370 kBq/100 ul, iv at 60 mins by gamma-counting analysis. The data set is classed as ADME, organism-based, Bone element. The conditions noted are these: in vivo, 1 h. In short, it runs like this:
as §1

Data set [19] relates to Bone. Briefly: Drug uptake in ICR mouse bone at 370 kBq/100 ul, iv at 2 mins by gamma-counting analysis. The conditions noted are these: in vivo. It is filed as ADME, organism-based, Bone element. In short, it runs like this: as §1
The subject of data set [20] is Intestine. The data set is described as follows: Drug uptake in ICR mouse intestine assessed per organ at 370 kBq/100 ul, iv at 10 mins by gamma-counting analysis. It is filed as ADME, organism-based. To be noted: in vivo. In short, it runs like this: as §2
For data set [21], the system named is Brain. Briefly: Drug uptake in healthy human brain at 370 KBq/100 ul after 1 hr by autoradiographic analysis. The data set is classed as ADME, tissue-based. The conditions noted are these: in vitro.
Data set [22] concerns Heart. Briefly: Drug uptake in ICR mouse heart at 370 kBq/100 ul, iv at 10 mins by gamma-counting analysis. The data set is classed as ADME, organism-based. To be noted: in vivo. In short, it runs like this:
as §1

Data set [23] is described as follows: Displacement of [125I]-IMPY from amyloid beta (1 to 42) fibrils after 2 hrs by gamma-counting analysis. In outline: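 Competition binding with aggregated Aβ1-42 fibrils and [125I]IMPY (60000−100000 cpm/100 μL) in 0.05% BSA (1 mL total); inhibitors 10⁻⁴−10^−8.5 M in ethanol. Incubated 37 °C for 2 h, then GF/B vacuum filtration with PBS (0.02 M, pH 7.4) washes and γ counting. Three repeats; IC50 converted to Ki by Cheng−Prusoff.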
(Loss of bound radioactivity is the signal in a displacement assay; it reports binding, not function.)

Each structure is given as a SMILES string.

As to `CNc1ccc(-c2nc3cc(OCCOCCOCC[18F])ccc3o2)cn1`, the Drug uptake result in data set [1] is recorded as “Not Active”; in data set [2] it was 2.05 % ID/g; in [3], 3.04 % ID/g; in [4] it was 12.32 %ID; in data set [5] it was 1.92 % ID/g; in data set [6], 2.81 % ID/g. Further, the Drug uptake turned out to be 4.79 % ID/g in data set [7]; 5.07 % ID/g in [8]; 6.47 % ID/g in [9]; 1.79 % ID/g in data set [10]; 3.73 % ID/g in data set [11]; 2.06 % ID/g in data set [12]. Besides, the Drug uptake in [13] was determined as 4.05 % ID/g; in data set [14], 2.54 % ID/g; in data set [15], 5.08 %ID; in data set [16], 4.21 % ID/g; in data set [17] it was 10.81 %ID; in data set [18], 3.93 % ID/g. The Drug uptake in [19] is 1.75 % ID/g; in data set [20] it was 22.9 %ID; in data set [21], “Not Active”; in [22] it was 3.35 % ID/g. Besides, the Ki (commonly the dissociation constant of the complex between target and ligand, obtained from inhibition or displacement) in data set [23] worked out at 76.9 nM.
